FLuc inh counter: firefly luciferase enzyme inhibitors, primary screen, artefact control for luciferase-based inhibitor screens, biochemical, luminescence, ATPLite. 10 min. inhibition, % at 10 µM. Luciferin 4-monooxygenase (Photinus pyralis), P08659. 1.5% of 200,000 active;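 active = inhibition above about 50% when tested at 10 µM, limit read from the data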
Target sequence (P08659 whole entry, looked up): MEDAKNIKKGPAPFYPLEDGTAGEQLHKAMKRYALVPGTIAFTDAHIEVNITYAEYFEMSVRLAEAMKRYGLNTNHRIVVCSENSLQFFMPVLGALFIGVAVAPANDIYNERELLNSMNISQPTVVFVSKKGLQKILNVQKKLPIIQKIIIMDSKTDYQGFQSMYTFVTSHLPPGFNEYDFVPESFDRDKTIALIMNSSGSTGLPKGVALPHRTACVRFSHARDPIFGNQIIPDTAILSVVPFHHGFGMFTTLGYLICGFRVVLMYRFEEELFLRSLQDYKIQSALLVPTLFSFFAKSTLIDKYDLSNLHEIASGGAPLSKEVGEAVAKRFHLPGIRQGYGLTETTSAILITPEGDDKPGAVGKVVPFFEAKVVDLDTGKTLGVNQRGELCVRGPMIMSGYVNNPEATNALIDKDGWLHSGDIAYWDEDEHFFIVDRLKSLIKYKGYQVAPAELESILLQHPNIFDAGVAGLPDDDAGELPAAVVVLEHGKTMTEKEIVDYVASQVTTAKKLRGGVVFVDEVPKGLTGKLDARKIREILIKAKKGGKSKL
APP 5'UTR act: activators of APP 5'UTR luciferase reporter, primary screen, SH-SY5Y cells; SH-SY5Y APP 5'UTR luciferase reporter, luminescence; zero percent = DMSO vehicle wells; activation, % at 2 µM; 1% of 190,000 active;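 active = activation above a set limit, based on mean plus 3 SD of controls, cut at about 140% in these data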
STAT1 act: STAT1 signaling activators, primary screen, cell-based, HTS, luciferase reporter; activation (% of control), % at 5.5 µM; NIH 3T3 STAT1-luciferase reporter, IFN-gamma, luminescence; 100% = IFN-gamma alone, no compound; 2.6% of 200,000 active;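 active = activation above the screen-wide mean activation plus 3 SD, cut at about 130% in these data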;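 also: raw ratio to IFN-gamma control signal so 100% means no change and 0% no light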
NF-kB neuron act: activators of NF-kB expression in neurons, primary screen, cell-based, HTS; fold change at 12.5 µM; human neuronal cells, NF-kB reporter expression; stronger effect = higher value; 1.6% of 190,000 active; in the data active = fold change above about 3.3
FLuc act counter: FLuc activators, initial screening, artefact control for FLuc-dependent activation tests, biochemical, ATPlite luminescence. ATPlite luciferase biochemical, 10 min; 0 = ATP-free wells, 1 = DMSO control. activation factor at 10 µM. 200,000 tested, under 10 active;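 active = luciferase activation factor, scaled between plate controls, of at least 2 with compound at 10 µM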
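System: cell-free luciferase reagent; medium: PBS as buffer for the ATP substrate; doses: test compounds dosed from 2 mM stocks in 100% DMSO; incubation: 10 min, room temperature; measured by: luminescence from luciferase reaction; read-out: luciferase activation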
sdo1 growth: growth rescue of sdo1-depleted yeast, primary screen, S. cerevisiae, bone marrow failure model; S. cerevisiae sdo1-depleted JHY4D growth rescue, OD600 30 h; stronger effect = higher value; pdr5 snq2 efflux-pump mutant strain; z-score at 10 µM; AID 817, 2007; 0.21% of 140,000 active;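 active = z-score above 3 at both the 24 hr and the 30 hr optical density reads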;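 also: z-score against mean and SD of all compound wells on the same plate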
STAT1 activ conf: STAT1 signaling activators, confirmation, cell-based, HTS, luciferase reporter. shares compounds with STAT1 act. NIH 3T3 STAT1-luciferase reporter, IFN-gamma potentiation, luminescence; 100% = IFN-gamma EC80 alone, no compound. activation (% of control), % at 5.7 µM. 97% of 1,200 active. AID 1262, 2008;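 active = activation above a set limit carried over from the earlier primary STAT1 screen, cut at about 140% in these data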;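 also: simple ratio to median IFN-gamma plus DMSO wells so 0% means no light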
NFkB act: NF-kB reporter activators, TNF-alpha stimulated, counter-screen for STAT1 activator project, cell-based, HEK293T, luciferase luminescence; 43% of 1,200 active; activation (% of control), % at 5.7 µM; 100% = TNF-alpha with vehicle only; shares compounds with STAT1 act; AID 1306, 2008;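 active = activation above the mean of solvent-only control wells plus 3 SD, set per campaign, cut at about 130% in these data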;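 also: TNF-alpha given at a submaximal dose yielding about 80% of full reporter signal; values are well signal over median control so 100% means no change and 0% no light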
STAT3 act STAT1c: STAT3 reporter activation by STAT1 hits, confirmation, counter-screen for STAT1 activator project, U3A cells, luciferase, luminescence; shares compounds with STAT1 act; IL-6; cells lack STAT1; 100 = IL-6 alone, no compound effect; activation (% of control), % at 5.7 µM; 46% of 1,200 active; AID 1316, 2008;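 active = activation above the solvent-only control well mean plus 3 SD, set per plate batch, cut at about 110% in these data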;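 also: 0% = no luminescence and 100% = median IL-6 plus DMSO wells; higher means more STAT3 reporter activation so hits are non-selective activators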
Starred values were filed as active, the others as inactive. Compounds with a hit are over-represented: about 4.3% of the library has one in this group of screens.

`NC(=O)c1ccsc1NC(=O)c1coc2ccccc2c1=O` gave FLuc inh counter 70.8*, APP 5'UTR act 166.9*, STAT1 act 166.1*, NF-kB neuron act 2.16, FLuc act counter 0.3, STAT1 activ conf 217.2*, NFkB act 129.8 and STAT3 act STAT1c 112.6*.
For CC1CCc2nc(NC(=O)C3CC3)sc2C1 (stereo unspecified) the results were FLuc inh counter 15.1, APP 5'UTR act 21.4, STAT1 act 119.9, NF-kB neuron act 1.94, FLuc act counter 0.8 and sdo1 growth -0.05.
`CCn1ccc(C(=O)NC2=C(C#N)CCC2)n1` gave FLuc inh counter -3.2, APP 5'UTR act 3.9, STAT1 act 96.4, NF-kB neuron act 1.06, FLuc act counter 1 and sdo1 growth 0.59.
S=C(NCCc1ccc(Cl)cc1)NC1CC1 was read as FLuc inh counter -9.8, APP 5'UTR act 9.2, STAT1 act 101.9, NF-kB neuron act 1.07 and FLuc act counter 1.1.
Screening Cn1nc(C(=O)OCC(=O)Nc2ccc3ccccc3c2)c2ccccc2c1=O returned FLuc inh counter 0.3, APP 5'UTR act -11.1, STAT1 act 97.7, NF-kB neuron act 1.17 and FLuc act counter 1.
Screening Cc1nc(N)sc1-c1csc(Nc2ccccn2)n1 returned FLuc inh counter 4.2, APP 5'UTR act 72.5, STAT1 act 169.1*, NF-kB neuron act 1.02, FLuc act counter 1, sdo1 growth -0.19, STAT1 activ conf 183.2*, NFkB act 131.2 and STAT3 act STAT1c 129.1*.
Screening COC(=O)c1[nH]c2c(c1C)C(=O)CCC2 returned FLuc inh counter -3.1, APP 5'UTR act 3.5, STAT1 act 92.2, NF-kB neuron act 1.08, FLuc act counter 1 and sdo1 growth 0.18.
`COc1cccc(/C=N/NC(=O)CN2CC(c3ccccc3)CC2=O)c1O` (stereo unspecified) gave FLuc inh counter 24.1, APP 5'UTR act -24.1, STAT1 act 99.4, NF-kB neuron act 1.28, FLuc act counter 0.8 and sdo1 growth 0.46.
`CCS(=O)(=O)n1nc(-c2ccccc2)cc1N` gave FLuc inh counter -0.5, APP 5'UTR act 10.6, STAT1 act 106.4, NF-kB neuron act 1.14, FLuc act counter 1 and sdo1 growth 1.19.
Cc1ccc(Nc2ncc3c(n2)CC(C)(C)CC3=O)cc1 was read as FLuc inh counter 46.0, APP 5'UTR act 157.9*, STAT1 act 179.0*, NF-kB neuron act 5.15*, FLuc act counter 0.5, STAT1 activ conf 194.4*, NFkB act 138.7* and STAT3 act STAT1c 118.9*.
CC1CCCCN1C(=S)Nc1ccc(OC(F)F)cc1 (stereo unspecified) was read as FLuc inh counter 5.7, APP 5'UTR act 22.8, STAT1 act 100.3, NF-kB neuron act 1.05, FLuc act counter 0.9 and sdo1 growth 0.81.
For Cc1cccn2c1nc(=S)n2C(=O)c1ccco1 the results were FLuc inh counter 85.1*, APP 5'UTR act 146.7*, STAT1 act 208.5*, NF-kB neuron act 1.04, FLuc act counter 0.1, sdo1 growth 0.44, STAT1 activ conf 256.4*, NFkB act 175.7* and STAT3 act STAT1c 134.8*.

Source: PubChem BioAssay
